Source: PubChem BioAssay
Shown are actives, neighbours in structure and some others; about 1.7% of the full set was active somewhere.
IMP-1 inhibitor: IMP-1 metallo-beta-lactamase inhibitors, primary screen, biochemical, epi-absorbance readout, Pseudomonas aeruginosa enzyme | metallo-beta-lactamase IMP-1 (Pseudomonas aeruginosa) | inhibition, % at 5.6 µM | actives 0.45% (n = 290,000) | AID 1556, 2009 | purified IMP-1, nitrocefin hydrolysis, epi-absorbance fluorescence;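 active = inhibition above the mean plus 3 SD of all compounds in the same screening run, cut at about 4.5% in these data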
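Test system: recombinant IMP-1 enzyme, purified / Medium: HEPES buffer pH 7.1 with ZnSO4 and Brij 35 / Doses: single dose, 5.6 µM / Times: 25 °C, 15 min preincubation, 25 min reaction / Detection: Epi-absorbance via hydrolysed-nitrocefin quenching of white-plate fluorescence, 480/530 nm, EDTA stop / Evaluation: percent inhibition from optical density relative to buffer-blank wells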
PolyA inh: polyadenylation inhibitors in yeast reporter cells, primary screen, luminescence, S. cerevisiae; AID 1875, 2009; S. cerevisiae SKY197-pL101 polyadenylation reporter, beta-gal luminescence; efflux-impaired pdr1/pdr3 knockout yeast; score 100 = 6 SD above DMSO; activity score, % at 12 µM; actives 0.02% (n = 300,000);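 active = lowest replicate activity score at least 50, where 100 means six control SD above control mean; inconclusive = lowest score under 50 but half or more replicates reach 50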;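 also: yeast exposed to compound for 9 h at 30 °C; higher score means more reporter readthrough which indicates perturbed polyadenylation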
procasp3 activ: activators of human procaspase-3 D3A mutant, primary screen, biochemical, absorbance, PC-3 D3A mutant, single concentration. Caspase-3 (Homo sapiens), P42574. recombinant procaspase-3 D3A, Ac-DEVD-pNA absorbance 405 nm. activation, % at 8.5 µM. actives 0.11% (n = 330,000). AID 463141, 2010;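 active = activation above the mean of all tested compounds plus 3 SD, cut at about 21% in these data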
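Assay system – Procaspase-3 D3A mutant, all three cleavage aspartates alanine · Controls – DMSO-only low control, 5 µM PC-3 D3A high control · Schedule – 1 h compound preincubation, 2 h substrate hydrolysis at 25 °C · Signal – 405 nm absorbance of p-nitroaniline, reads at 0 and 120 min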
Neddyl block: inhibitors of cullin neddylation, primary screen, biochemical, TR-FRET, uHTS, NAE and Ubc12; calls only at 25 µM; actives 0.58% (n = 360,000); in the data active = inhibition above about 36%
proCasp7 act: procaspase-7 activators, primary screen, counter-screen for procaspase-3 activator project, biochemical, absorbance, HTS, human; Caspase-7 (Homo sapiens), P55210; recombinant procaspase-7, Ac-DEVD-pNA absorbance 405 nm; D23A/D198A/D206A triple mutant, cannot self-cleave; scale: DMSO 0, 5 µM enzyme 100; activation, % at 8.5 µM; actives 0.093% (n = 330,000); AID 463210, 2010;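 active = percent activation above the screen-wide mean plus 3 SD, cut at about 25% in these data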
Target sequence (P55210 whole entry D23A/D198A/D206A): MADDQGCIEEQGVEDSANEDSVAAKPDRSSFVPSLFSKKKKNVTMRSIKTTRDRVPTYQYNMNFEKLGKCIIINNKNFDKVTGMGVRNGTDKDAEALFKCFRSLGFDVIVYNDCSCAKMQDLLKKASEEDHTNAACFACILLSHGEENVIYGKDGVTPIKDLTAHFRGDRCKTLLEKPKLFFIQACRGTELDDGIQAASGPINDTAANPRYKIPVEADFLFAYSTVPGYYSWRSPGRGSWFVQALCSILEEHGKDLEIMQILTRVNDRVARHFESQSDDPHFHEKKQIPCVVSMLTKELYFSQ
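Test system: Procaspase-7 triple mutant (PC-7 D3A). Also added: Ac-DEVD-pNA substrate, 400 µM as added. Schedule: 1 h enzyme–compound preincubation and 2 h substrate reaction, both 25 °C. Signal: p-Nitroaniline absorbance at 405 nm, read at 0 and 120 min. Control set: low DMSO alone, high DMSO plus 5 µM PC-7.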
VIM-2 inhibitor: VIM-2 metallo-beta-lactamase inhibitors, primary screen, biochemical, epi-absorbance readout, Pseudomonas aeruginosa enzyme. purified VIM-2, nitrocefin hydrolysis, epi-absorbance fluorescence. inhibition, % at 5.6 µM. actives 0.89% (n = 290,000). AID 1527, 2009;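 active = inhibition above the mean of all tested compounds plus 3 SD, cutoff set per screening run, cut at about 7.5% in these data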;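 also: red hydrolysis product quenches plate fluorescence so inhibitors raise well fluorescence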
Large screens that a line does not name were inactive.

O=C(CN1C(=O)S/C(=C/c2cccn2-c2ccc(O)cc2)C1=O)N1CCCC1	VIM-2 inhibitor 9.0
CCOc1ccc(C(Nc2ccc(C)cc2)P2(=O)OCC(C)(C)CO2)cc1 (stereo unspecified)	none
Cn1c(SCC(=O)N/N=C/c2cccnc2)nnc1-c1ccccc1	none
Cc1ccc2c(c1)NC(=O)C(CC(=O)NCCCN1CCCC1)O2 (stereo unspecified)	none
Fc1ccc(-c2cc(C(F)(F)F)nc(-n3cncn3)n2)cc1	VIM-2 inhibitor 9.7
O=C(O)c1cccc(N/N=C/c2sc(N3CCOCC3)nc2-c2ccccc2)c1	Neddyl block active
CCN(CC)S(=O)(=O)c1cccc(C(=O)N/N=C2\CC(=O)CC(C)(C)C2)c1	none
Cc1cccc(C)c1NC(=O)CNC(=O)c1cn(-c2ccccc2)nc1-c1ccccc1	none
COc1ccc(C(=O)Nc2nnc(-c3ccco3)s2)cc1	IMP-1 inhibitor 7.3
CC(CNC(=O)c1cncc(O)c1)NC(=O)c1cncc(O)c1 (stereo unspecified)	none
O=c1c2ccccc2nc(-c2ccco2)n1CCCn1ccnc1	VIM-2 inhibitor 8.1
O=C(N/N=C/c1ccc[nH]1)c1ccccc1OCc1ccc(F)cc1	none
CCc1ccc2oc(C(=O)Nc3ccc(S(N)(=O)=O)cc3)c(C)c2c1	none (not shown: Neddyl block)
CCOC(=O)c1cnc(-n2nc(C)cc2C)nc1Nc1ccc(OC)cc1	VIM-2 inhibitor 10.7
CCOC(=O)c1cnc(-n2nc(C)cc2C)nc1NCCc1ccccc1	VIM-2 inhibitor 9.6
CCCCNC(=O)c1onc(CSc2ccc(Cl)cc2)c1C(=O)NCCCC	none (no result: IMP-1 inhibitor, VIM-2 inhibitor)
O=C(O)c1cc(-c2ccc3c(c2)OCO3)nc2ccc(Cl)cc12	Neddyl block active
Cc1ccc(C(=O)Nc2sc3c(c2C(=O)O)CCC(C)C3)o1 (stereo unspecified)	Neddyl block active (no result: IMP-1 inhibitor, PolyA inh, VIM-2 inhibitor)
O=C(COc1ccc(Cl)cc1)N1N=C(c2cccs2)CC1c1ccco1 (stereo unspecified)	none (no result: IMP-1 inhibitor, PolyA inh, procasp3 activ, proCasp7 act, VIM-2 inhibitor)
CNc1ccc(Br)cc(C(=O)/C=C/c2cccc(OC)c2OC)c1=O	IMP-1 inhibitor 6.5
Cc1cc(C)n2nc(SC(C)C(=O)N3CCOCC3)nc2n1 (stereo unspecified)	none (no result: IMP-1 inhibitor, PolyA inh, procasp3 activ, proCasp7 act, VIM-2 inhibitor)
CNc1nc(-c2ccc3c(c2)CCN3C(=O)c2ccccc2F)cs1	none (no result: procasp3 activ, proCasp7 act)
CCN(CC)c1ccc2c(c1)OC(N)=C(C#N)C2c1cccnc1 (stereo unspecified)	IMP-1 inhibitor 9.6
N=c1c(C(=O)NC2CCCC2)cc2c(=O)n3ccccc3nc2n1Cc1ccccc1	VIM-2 inhibitor 7.9 (not shown: Neddyl block)
O=C(CN1C(=O)/C(=C/c2ccccc2Cl)SC1=S)NC1C=CS(=O)(=O)C1 (stereo unspecified)	IMP-1 inhibitor 12.0
O=C(COc1ccc2c3c(c(=O)oc2c1)CCCC3)NCc1cccnc1	VIM-2 inhibitor 9.2 (not shown: Neddyl block)
CNc1ccccc(C(=O)/C=C/c2ccccc2OC)c1=O	none
COc1ccccc1NS(=O)(=O)c1cccc(NC(=S)NCCN2CCOCC2)c1	none
CCCc1c(CC)c(=N)c2ccccc2n1C	IMP-1 inhibitor 8.8
Cc1ccc[n+](C(C(=S)NCc2ccco2)=C([O-])c2ccccc2Cl)c1	none (no result: IMP-1 inhibitor, PolyA inh, procasp3 activ, proCasp7 act, VIM-2 inhibitor)
Cc1cnc(N)c2c(=O)oc3ccccc3c12	VIM-2 inhibitor 8.4 (not shown: Neddyl block)
Cc1ccccc1-n1c(-c2ccncc2)n[nH]c1=S	none (no result: IMP-1 inhibitor, VIM-2 inhibitor)
CCCCN(CC)CCNC(=O)c1cc2c(=O)[nH]c3ccc(C)cc3c2s1	VIM-2 inhibitor 8.3 (not shown: Neddyl block)
CCOc1ccc(S(=O)(=O)NC2CCCCC2C)cc1 (stereo unspecified)	none
Nc1c(/C=C2/C=CC(=O)C(O)=C2)c(=O)nc2sc(CC(=O)N3CCCCC3)nn12	VIM-2 inhibitor 11
